As a reminder, the inhibition is the change of the read-out against control, counted positive when it falls. A high value points to strong suppression. For orientation: IC50 means the concentration that gives 50% inhibition. The low end stands for inhibition by little substance, the high end for a need for much substance.

Calls of active or inactive are those of the source.

We go through 33 compounds from ChEMBL document CHEMBL1123184, “Thromboxane synthetase inhibitors and antihypertensive agents. 2. N-[(1H-imidazol-1-yl)alkyl]-1H-isoindole-1,3(2H)-diones and N-[(1H-1,2,4-triazol-1-yl)alkyl]-1H-isoindole-1,3(2H)-diones as unique antihypertensive agents” (J Med Chem, 1986).

Test [1] addresses T1, Thromboxane-A synthase (Rattus norvegicus) (UniProt P49430).
T1 sequence (whole entry): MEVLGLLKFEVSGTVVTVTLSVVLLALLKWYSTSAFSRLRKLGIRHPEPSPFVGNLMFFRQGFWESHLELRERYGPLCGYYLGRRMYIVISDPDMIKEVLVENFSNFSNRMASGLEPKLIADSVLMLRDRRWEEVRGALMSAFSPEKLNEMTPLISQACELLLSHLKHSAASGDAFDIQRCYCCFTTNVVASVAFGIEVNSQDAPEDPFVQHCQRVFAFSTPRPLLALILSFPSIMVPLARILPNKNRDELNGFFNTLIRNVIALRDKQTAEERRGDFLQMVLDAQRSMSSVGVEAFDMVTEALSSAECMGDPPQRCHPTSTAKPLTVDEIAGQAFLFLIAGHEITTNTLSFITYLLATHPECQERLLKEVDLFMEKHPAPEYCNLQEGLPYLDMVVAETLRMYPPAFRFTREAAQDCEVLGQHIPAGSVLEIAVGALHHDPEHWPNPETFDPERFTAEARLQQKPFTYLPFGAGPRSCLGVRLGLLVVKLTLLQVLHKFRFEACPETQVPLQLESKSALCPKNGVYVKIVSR
As to the kind of experiment: Inhibition of thromboxane formation (thromboxane synthetase) in platelets at 10e-4 M. Type of test: functional. The essentials: (§1)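 SHR washed platelets (4.5–6.0 × 10^4/μL, Krebs phosphate pH 7.4) incubated 10 min at 37 °C with compound at 10^-4 M. Reaction stopped with citric acid on ice. TXB2 quantified by RIA, boiled-control blank subtracted, and percent inhibition of TXB2 formation calculated. Number of determinations given per value.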

Test [2] has as its target T2, Thromboxane-A synthase (Rattus norvegicus, UniProt P49430).
T2 sequence (P49430 whole entry): T1 sequence (whole entry)
The test is described as follows: (§2) Compound was tested for the inhibition of thromboxane synthetase. It counts as functional. A digest of the protocol:
(§3)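 Washed platelets from urethan-anesthetized SHR aged 19–24 weeks, in oxygenated Krebs phosphate buffer pH 7.4 at (4.5–6.0) × 10^4 platelets/μL. Incubated 10 min at 37 °C with compound, stopped with citric acid on ice. TXB2 measured by RIA; boiled-sample blank subtracted. IC50 read from percent inhibition vs log concentration plot; duplicate measurements.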

The test system of test [3] is Rattus norvegicus. As to the kind of experiment: Compound was tested for the antihypertensive activity in rats, after peroral administration of 100 mg/kg; I=Inactive. It counts as functional, organism-based. The arrangement: dose 100 mg/kg. A digest of the protocol:
(§4)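 Male 16-week-old Okamoto SHR (mean arterial pressure 170 ± 1.5 mmHg). Compound suspended in 2% preboiled starch (50 mg/mL) and given by gavage at 100 mg/kg, with 0.9% NaCl load 25 mL/kg. Second identical dose without saline 24 h later. Mean arterial pressure read 28 h after first dose. Active: one rat ≤116 mmHg or mean of two ≤122 mmHg.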

Test [4] concerns Rattus norvegicus. The test is described as follows: Compound was tested for the antihypertensive activity in rats, after peroral administration of 100 mg/kg for 2 days (no. of rats=2); A=Active. Type of test: functional, organism-based. The arrangement: dose 100 mg/kg. The essentials:
as §4

Test [5] has as its target T1, Thromboxane-A synthase (Rattus norvegicus). The test is described as follows: Inhibition of thromboxane formation in platelets at a concentration of 10e-4 M. Type of test: functional. The essentials: as §1
For test [6], the system named is Rattus norvegicus. The test is described as follows: Compound was tested for the antihypertensive activity in rats, after peroral administration of 100 mg/kg for 2 days (no. of rats=3); A=Active. It counts as functional, organism-based. The arrangement: dose 100 mg/kg. The essentials: as §4
For test [7], the system named is Rattus norvegicus. As to the kind of experiment: Compound was tested for the antihypertensive activity in rats, after peroral administration of 100 mg/kg for 2 days (no. of rats=3); I=Inactive. It counts as functional, organism-based. Details: dose 100 mg/kg. The essentials: as §4
Test [8] addresses T2, Thromboxane-A synthase. The description is as §2. The essentials:
as §3

Test [9] has as its system Rattus norvegicus. The test is described as follows: Compound was tested for the antihypertensive activity in rats, after peroral administration of 100 mg/kg for 2 days (no. of rats=2); a=Active. Type of test: functional, organism-based. The arrangement: dose 100 mg/kg. A digest of the protocol:
as §4

Test [10] concerns Rattus norvegicus. The test is described as follows: Compound was tested for the antihypertensive activity in rats, after peroral administration of 100 mg/kg for 2 days (no. of rats=2); I=Inactive. Type of test: functional, organism-based. Details: dose 100 mg/kg. A digest of the protocol: as §4
Test [11] has as its system Rattus norvegicus. As to the kind of experiment: Compound was tested for the antihypertensive activity in rats, after peroral administration of 100 mg/kg; A=Active. Type of test: functional, organism-based. The arrangement: dose 100 mg/kg. A digest of the protocol:
as §4

In test [12] the test system is Rattus norvegicus. The test is described as follows: Compound was tested for the antihypertensive activity in rats, after peroral administration of 100 mg/kg for 2 days (no. of rats=4); I=Inactive. Type of test: functional, organism-based. The arrangement: dose 100 mg/kg. A digest of the protocol: as §4

With `O=C1c2ccccc2C(=O)N1CCCCCCCCn1ccnc1`, in test [1], the inhibition came to 100%. The midpoint of inhibition on Thromboxane-A synthase [2], the IC50, lay at 0.2 µM. Further, the outcome in the test with Rattus norvegicus [3] was inactive.

`O=C1c2cccc(Br)c2C(=O)N1CCCCCn1ccnc1` yielded an inhibition in [1] of 87%. Further, the half-inhibitory concentration (IC50) on Thromboxane-A synthase [2] worked out at 0.6 µM. For the same compound, in the test with Rattus norvegicus [3], the result was inactive.

`O=C1c2ccccc2C(=O)N1CCCn1cncn1`: in the test with Rattus norvegicus [4], the result was Active. Besides, in [5], the inhibition amounted to 64%.

Regarding `CC(CCn1ccnc1)N1C(=O)c2ccccc2C1=O` (stereo unspecified), the outcome in the test with Rattus norvegicus [6] was Active. In test [5], this compound came in with an inhibition of 94%.

For the compound `O=C1c2ccccc2C(=O)N1CCCCn1ccnc1-c1ccccc1`, the outcome in the test with Rattus norvegicus [7] was inactive. In test [5], this compound gave an inhibition of 57%.

On to `O=C1c2ccccc2C(=O)N1CCCCCCCCCCn1ccnc1`, for which, in [1], the inhibition came out at 92%. The IC50 against Thromboxane-A synthase [2] was 0.1 µM. For the same compound, the outcome in the test with Rattus norvegicus [3] was inactive.

In the case of `O=C1c2ccccc2C(=O)N1CCCCn1ccnc1`, half-maximal inhibition on Thromboxane-A synthase [8] (IC50) was put at 2 µM. For the same compound, the result in the test with Rattus norvegicus [4] was Active. Further, in test [5], the inhibition came to 99%.

Turning to `Cc1cn(CCCCN2C(=O)c3ccccc3C2=O)cn1`, the outcome with Rattus norvegicus [7] was inactive. Also, in [5], the inhibition worked out at 86%.

For the compound `O=C1c2ccc(Cl)c(Cl)c2C(=O)N1CCCn1cncn1`, the inhibition in test [1] is 73%. In addition, in the test on Rattus norvegicus [3], the result was inactive.

Regarding `O=C1c2ccccc2C(=O)N1CCCCCn1cncn1`, the outcome in the test with Rattus norvegicus [4] was Active. Besides, the inhibition in test [5] came to 79%.

On to `O=C1c2ccccc2C(=O)N1CCn1cncn1`, for which the outcome with Rattus norvegicus [9] was Active. In [5], this compound registered an inhibition of 0%.

With `CCc1nccn1CCCN1C(=O)c2ccccc2C1=O`, in the test with Rattus norvegicus [10], the outcome was inactive. The inhibition in test [5] is 0%.

For `CC(CCn1ccnc1)N1C(=O)c2cccc(Br)c2C1=O` (stereo unspecified), the inhibition in test [1] amounted to 89%. Further, in the test with Rattus norvegicus [3], the result was inactive.

For the compound `O=C1c2cccc(Cl)c2C(=O)N1CCCCn1ccnc1`, the inhibition in test [1] was 100%. Further, the result in the test with Rattus norvegicus [11] was Active.

For the compound `CC(CCn1cncn1)N1C(=O)c2ccccc2C1=O` (stereo unspecified), in the test on Rattus norvegicus [12], the outcome was inactive. In test [5], this compound came in with an inhibition of 47%.

As to `CCc1nccn1CCCCN1C(=O)c2ccccc2C1=O`, the outcome in the test with Rattus norvegicus [10] was inactive. In addition, in [5], the inhibition was found to be 65%.

On Thromboxane-A synthase [8], `Cc1cccc2c1C(=O)N(CCCCn1ccnc1)C2=O` registered an IC50 of 2 µM. Moreover, the result with Rattus norvegicus [4] was Active. In addition, the inhibition in [5] came out at 100%.

`O=C1c2ccccc2C(=O)N1CCCCn1cncn1`: the inhibition in test [5] was 70%.

For the compound `O=C1c2ccccc2C(=O)N1CCCCCn1ccnc1`, the concentration for half-maximal inhibition (IC50) against Thromboxane-A synthase [8] stood at 6 µM. In addition, in the test on Rattus norvegicus [4], the outcome was Active. For the same compound, the inhibition in [5] was found to be 92%.

In turn, `O=C1c2ccc(Cl)c(Cl)c2C(=O)N1CCCn1ccnc1` showed an inhibition in test [1] of 100%. The compound further came in with an IC50 on Thromboxane-A synthase [2] of 0.4 µM. Moreover, the result in the test with Rattus norvegicus [3] was inactive.

Turning to `Cc1cccc2c1C(=O)N(CCCn1ccnc1)C2=O`, the outcome in the test on Rattus norvegicus [7] was inactive. Besides, half-maximal inhibition against Thromboxane-A synthase [8] (IC50) required 4 µM. This compound gave an inhibition in test [5] of 100%.

Turning to `O=C1c2ccc(Cl)c(Cl)c2C(=O)N1CCCCn1ccnc1`, the inhibition in test [1] worked out at 100%. In addition, in the test on Rattus norvegicus [3], the result was inactive.

In the case of `O=C1c2ccccc2C(=O)N1CCCCCCn1ccnc1`, the inhibition in test [1] was 100%. Moreover, the IC50 against Thromboxane-A synthase [2] was determined as 1.5 µM. Besides, the result in the test on Rattus norvegicus [11] was Active.

`O=C1c2ccccc2C(=O)N1CCCn1ccnc1`: half-maximal inhibition against Thromboxane-A synthase [8] (IC50) was put at 5 µM. Moreover, in the test on Rattus norvegicus [4], the outcome was Active. The inhibition in test [5] amounted to 94%.

The compound `O=C1c2cccc(Cl)c2C(=O)N1CCCn1ccnc1` returned an inhibition in test [1] of 92%. Besides, the outcome with Rattus norvegicus [11] was Active.

For the compound `Cc1nccn1CCCN1C(=O)c2ccccc2C1=O`, the result in the test with Rattus norvegicus [10] was inactive. Also, the inhibition in test [5] is 36%.

`O=C1c2ccccc2C(=O)N1C/C=C/Cn1ccnc1`: the result in the test with Rattus norvegicus [4] was Active. The inhibition in test [5] was found to be 85%.

With `Cc1nccn1CCCCN1C(=O)c2ccccc2C1=O`, the outcome in the test on Rattus norvegicus [12] was inactive. In addition, the inhibition in test [5] is 22%.

In test [1], `O=C1c2cccc(Br)c2C(=O)N1CCCn1cncn1` yielded an inhibition of 76%. Moreover, the result in the test with Rattus norvegicus [3] was inactive.

As for `Cc1cn(CCCN2C(=O)c3ccccc3C2=O)cn1`, the result in the test with Rattus norvegicus [10] was inactive. In [5], the inhibition is 68%.

Regarding `O=C1c2cccc(Br)c2C(=O)N1CCCCn1ccnc1`, the inhibition in test [1] was 100%. For the same compound, the half-maximal inhibitory concentration (IC50) against Thromboxane-A synthase [2] turned out to be 1 µM. Besides, in the test with Rattus norvegicus [11], the outcome was Active.

On to `O=C1c2ccccc2C(=O)N1CCn1ccnc1`, for which the result with Rattus norvegicus [4] was Active. In test [5], the inhibition was found to be 20%.

On to `O=C1c2ccccc2C(=O)N1CC#CCn1ccnc1`, for which the inhibition in [1] is 100%. In the test on Rattus norvegicus [11], the outcome was Active.
